Substitutions are numbered along the chain they refer to.

The results in this text go back to PMC3180826 (ACS chemical neuroscience, 2010).

One assay has as its target T1, rM4 (Rattus norvegicus, UniProt P08485).
T1 sequence (P08485 1-478): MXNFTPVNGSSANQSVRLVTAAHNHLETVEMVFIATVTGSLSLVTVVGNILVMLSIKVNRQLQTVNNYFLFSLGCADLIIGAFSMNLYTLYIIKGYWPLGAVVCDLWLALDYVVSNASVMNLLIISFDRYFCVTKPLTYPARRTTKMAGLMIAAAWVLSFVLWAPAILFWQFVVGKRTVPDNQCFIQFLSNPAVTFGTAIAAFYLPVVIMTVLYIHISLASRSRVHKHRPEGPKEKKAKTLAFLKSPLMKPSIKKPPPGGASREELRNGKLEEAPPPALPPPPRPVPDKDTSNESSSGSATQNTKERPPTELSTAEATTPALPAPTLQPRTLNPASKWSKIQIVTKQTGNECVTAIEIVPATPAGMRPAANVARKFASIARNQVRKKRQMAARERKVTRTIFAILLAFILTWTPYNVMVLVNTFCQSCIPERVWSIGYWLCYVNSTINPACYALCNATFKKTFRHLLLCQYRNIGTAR
Nature of the assay: Calcium mobilization assay, agonist mode, M4. The note with it: up to 30 μM. It is filed as cell-based. In short, it runs like this:
(§1)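 CHO-K1 cells stably expressing hM2/Gqi5 or rM4/Gqi5 (6 × 10^4 cells/well), or hM3 or hM5 (5 × 10^4 cells/well), were cultured overnight at 37 °C in 5% CO2. Cells were loaded with 2 μM Fluo-4 AM for 1 h at 37 °C in HBSS with 20 mM HEPES and 2.5 mM probenecid, pH 7.4. Eight-point test compound concentration series were added at 19 s of a 130 s read. Calcium flux was read as fluorescence fold over basal.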
(Calcium assays in cells follow changes in intracellular calcium, usually with a dye or a luminescent sensor.)

The target of another assay is T2, hM5 (Homo sapiens, UniProt P08912).
T2 sequence (P08912 1-532): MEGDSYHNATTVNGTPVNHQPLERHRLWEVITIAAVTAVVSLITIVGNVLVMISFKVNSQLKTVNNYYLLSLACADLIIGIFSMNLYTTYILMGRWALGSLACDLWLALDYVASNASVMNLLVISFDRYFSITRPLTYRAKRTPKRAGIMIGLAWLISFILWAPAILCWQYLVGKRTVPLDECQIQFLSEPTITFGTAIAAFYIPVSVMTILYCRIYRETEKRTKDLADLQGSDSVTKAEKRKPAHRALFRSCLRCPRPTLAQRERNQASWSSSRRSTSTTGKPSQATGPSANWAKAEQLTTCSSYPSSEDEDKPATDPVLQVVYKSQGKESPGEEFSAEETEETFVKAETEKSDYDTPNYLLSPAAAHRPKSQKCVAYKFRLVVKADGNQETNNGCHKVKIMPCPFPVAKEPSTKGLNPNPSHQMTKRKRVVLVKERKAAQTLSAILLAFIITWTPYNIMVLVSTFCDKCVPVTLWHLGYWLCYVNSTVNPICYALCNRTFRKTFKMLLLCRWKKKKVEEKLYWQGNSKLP
The assay can be described thus: Calcium mobilization assay, agonist mode, M5. Particulars: up to 30 μM. It counts as cell-based. In short, it runs like this: as §1

The target in another assay is T3, rM1 Y381A (Rattus norvegicus, UniProt P08482, Y381A).
T3 sequence (P08482 1-460 Y381A): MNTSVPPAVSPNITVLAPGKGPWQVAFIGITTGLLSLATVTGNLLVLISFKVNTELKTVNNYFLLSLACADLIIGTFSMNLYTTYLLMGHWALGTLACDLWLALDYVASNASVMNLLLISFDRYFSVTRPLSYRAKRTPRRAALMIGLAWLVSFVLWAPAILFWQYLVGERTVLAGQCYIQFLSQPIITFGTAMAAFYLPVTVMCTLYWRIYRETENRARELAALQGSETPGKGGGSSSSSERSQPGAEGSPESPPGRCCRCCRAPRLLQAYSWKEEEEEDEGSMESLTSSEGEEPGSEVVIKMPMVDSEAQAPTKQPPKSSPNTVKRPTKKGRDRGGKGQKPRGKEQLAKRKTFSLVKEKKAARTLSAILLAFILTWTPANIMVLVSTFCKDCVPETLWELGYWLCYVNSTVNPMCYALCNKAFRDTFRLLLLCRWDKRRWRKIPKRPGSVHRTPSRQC
The assay can be described thus: Calcium mobilization in rM1 Y381A. It is filed as cell-based.

The next assay deals with M3 (Homo sapiens, UniProt P20309). Nature of the assay: [3H]-NMS competition binding, M3 CHO membranes. Particulars: concentrations well above those required to fully activate M1.
The target of a further assay is T4, rM1 K392D/E397V/E401H (Rattus norvegicus, UniProt P08482, E397V/E401H/K392D).
T4 sequence (P08482 1-460 K392D/E397V/E401H): T3 sequence (P08482 1-460 Y381A) with A381Y, K392D, E397V, E401H
The assay can be described thus: Calcium mobilization, transiently transfected rM1 triple mutant CHO cells. It counts as cell-based. Particulars: compared with wt rM1. In a few lines: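 CHO-K1 cells were transiently transfected overnight at 37 °C with 10 μg of mutant rat M1 cDNA in pcDNA3.1+ using Fugene 6, then plated for the calcium assay. They were loaded with 2 μM Fluo-4 AM for 1 h at 37 °C in HEPES/probenecid-buffered HBSS, pH 7.4. Test compound dose–response series were added at 19 s. Calcium mobilization was measured as fluorescence increase over basal.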

Chain of M3 (P20309 whole entry): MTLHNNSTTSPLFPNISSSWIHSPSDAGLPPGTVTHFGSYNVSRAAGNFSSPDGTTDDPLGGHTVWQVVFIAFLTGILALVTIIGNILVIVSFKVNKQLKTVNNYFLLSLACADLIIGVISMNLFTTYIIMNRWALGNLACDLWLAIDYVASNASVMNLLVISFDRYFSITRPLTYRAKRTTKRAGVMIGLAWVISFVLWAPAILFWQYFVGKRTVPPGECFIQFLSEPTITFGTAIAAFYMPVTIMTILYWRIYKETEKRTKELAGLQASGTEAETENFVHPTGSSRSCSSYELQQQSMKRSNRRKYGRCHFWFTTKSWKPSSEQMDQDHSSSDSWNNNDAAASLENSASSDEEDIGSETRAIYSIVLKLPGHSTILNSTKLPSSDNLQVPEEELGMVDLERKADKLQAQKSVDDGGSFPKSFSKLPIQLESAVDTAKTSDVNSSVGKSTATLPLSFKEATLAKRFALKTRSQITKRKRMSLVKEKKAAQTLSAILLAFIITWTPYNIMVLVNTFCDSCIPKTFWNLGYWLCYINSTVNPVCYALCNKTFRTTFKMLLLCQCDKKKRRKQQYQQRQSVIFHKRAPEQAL

Usually EC50 stands for the concentration at which the effect is half-maximal. `CCOC(=O)N1CCC(NCCNC(=O)c2ccccc2)CC1` [VU0184670, ethyl 4-(2-benzamidoethylamino)piperidine-1-carboxylate]: the “agonist activity at M4” value on rM4 is “no activity”. Besides, the “agonist activity at M5” value at hM5 is given as “no activity”. Besides, the EC50 on rM1 Y381A was 304 ± 156 nM. Besides, the “potency at M1 Y381A compared with WT M1” value at rM1 Y381A (M1Y381A CHO cells vs WT M1 CHO cells) was “potencies similar to those observed in WT M1 CHO cells”. The “rM1 Y381A AChmax (maximal efficacy)” value at rM1 Y381A (rM1 Y381A cells) amounted to 63.25 % max. Also, at M3, the “reduction of [3H]-NMS binding to M3” value is reported as “did not reduce”. Further, the “functional response at K392D/E397V/E401H triple mutant” value on rM1 K392D/E397V/E401H is listed as “almost completely ablated”.
